# Test results reported in ChEMBL document CHEMBL3352060, “Synthesis and SAR study of novel tricyclic pyrazoles as potent phosphodiesterase 10A inhibitors” (Eur J Med Chem, 2014).
# Legend:
# [1] = molecular target: T1, cAMP and cAMP-inhibited cGMP 3',5'-cyclic phosphodiesterase 10A (Homo sapiens, UniProt Q9Y233); test: Inhibition of human PDE10A (amino acids 14 to 779) using [3H]-labelled cyclic nucleotide as substrate after 1 hr b beta counting
# Outline: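 PDE10A expressed in baculovirus-infected Sf9 cells (27 °C, harvested at 72 h), lysed in Tris/MgCl2/triton buffer and partially purified on Q sepharose. Reactions contained enzyme sufficient to convert 20–25% of substrate, 50 mM HEPES pH 7.6, 10 mM MgCl2, 0.02% Tween20, 0.1 mg/ml BSA, 3H-cAMP at 5 nM final and varying inhibitor levels. Signal was counted by Microbeta, activity was normalized to an uninhibited control (100%), and IC50 values were derived.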
# [2] = molecular target: Dual specificity calcium/calmodulin-dependent 3',5'-cyclic nucleotide phosphodiesterase 1C (Homo sapiens) (UniProt Q14123); test: Inhibition of PDE1C (unknown origin) at 10 uM
# [3] = molecular target: cGMP-dependent 3',5'-cyclic phosphodiesterase (Homo sapiens) (UniProt O00408); test: Inhibition of PDE2A (unknown origin) at 10 uM
# Sequence of cGMP-dependent 3',5'-cyclic phosphodiesterase (Homo sapiens) (O00408 whole entry): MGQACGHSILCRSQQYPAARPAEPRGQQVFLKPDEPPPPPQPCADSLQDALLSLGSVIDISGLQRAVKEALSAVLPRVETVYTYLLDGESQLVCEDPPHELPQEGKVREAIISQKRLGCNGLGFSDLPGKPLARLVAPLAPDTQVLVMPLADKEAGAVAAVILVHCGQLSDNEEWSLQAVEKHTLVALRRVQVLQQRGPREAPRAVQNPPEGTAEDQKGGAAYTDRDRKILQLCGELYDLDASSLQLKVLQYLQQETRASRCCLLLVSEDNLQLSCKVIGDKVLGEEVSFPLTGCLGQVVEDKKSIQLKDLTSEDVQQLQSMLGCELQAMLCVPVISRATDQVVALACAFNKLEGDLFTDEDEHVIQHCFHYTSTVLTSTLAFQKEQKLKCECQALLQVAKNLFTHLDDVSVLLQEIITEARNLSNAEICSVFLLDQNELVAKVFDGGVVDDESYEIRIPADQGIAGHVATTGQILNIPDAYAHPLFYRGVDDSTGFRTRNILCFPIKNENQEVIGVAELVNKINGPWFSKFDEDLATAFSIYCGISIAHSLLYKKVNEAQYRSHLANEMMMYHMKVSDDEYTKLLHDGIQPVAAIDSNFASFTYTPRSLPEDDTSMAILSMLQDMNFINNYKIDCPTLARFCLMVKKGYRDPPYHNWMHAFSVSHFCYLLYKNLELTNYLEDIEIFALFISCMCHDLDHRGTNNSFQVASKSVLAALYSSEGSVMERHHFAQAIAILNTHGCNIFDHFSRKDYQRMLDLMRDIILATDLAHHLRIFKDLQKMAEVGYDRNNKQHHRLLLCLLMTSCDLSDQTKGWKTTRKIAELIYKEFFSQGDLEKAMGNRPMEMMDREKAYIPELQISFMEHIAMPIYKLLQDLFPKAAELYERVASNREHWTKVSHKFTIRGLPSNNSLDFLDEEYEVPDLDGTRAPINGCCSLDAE
# [4] = molecular target: cGMP-inhibited 3',5'-cyclic phosphodiesterase 3A (Homo sapiens) (UniProt Q14432); test: Inhibition of PDE3A (unknown origin) at 10 uM
# [5] = molecular target: 3',5'-cyclic-AMP phosphodiesterase 4D (Homo sapiens) (UniProt Q08499); test: Inhibition of PDE4D (unknown origin) at 10 uM
# Sequence of 3',5'-cyclic-AMP phosphodiesterase 4D (Homo sapiens) (Q08499 whole entry): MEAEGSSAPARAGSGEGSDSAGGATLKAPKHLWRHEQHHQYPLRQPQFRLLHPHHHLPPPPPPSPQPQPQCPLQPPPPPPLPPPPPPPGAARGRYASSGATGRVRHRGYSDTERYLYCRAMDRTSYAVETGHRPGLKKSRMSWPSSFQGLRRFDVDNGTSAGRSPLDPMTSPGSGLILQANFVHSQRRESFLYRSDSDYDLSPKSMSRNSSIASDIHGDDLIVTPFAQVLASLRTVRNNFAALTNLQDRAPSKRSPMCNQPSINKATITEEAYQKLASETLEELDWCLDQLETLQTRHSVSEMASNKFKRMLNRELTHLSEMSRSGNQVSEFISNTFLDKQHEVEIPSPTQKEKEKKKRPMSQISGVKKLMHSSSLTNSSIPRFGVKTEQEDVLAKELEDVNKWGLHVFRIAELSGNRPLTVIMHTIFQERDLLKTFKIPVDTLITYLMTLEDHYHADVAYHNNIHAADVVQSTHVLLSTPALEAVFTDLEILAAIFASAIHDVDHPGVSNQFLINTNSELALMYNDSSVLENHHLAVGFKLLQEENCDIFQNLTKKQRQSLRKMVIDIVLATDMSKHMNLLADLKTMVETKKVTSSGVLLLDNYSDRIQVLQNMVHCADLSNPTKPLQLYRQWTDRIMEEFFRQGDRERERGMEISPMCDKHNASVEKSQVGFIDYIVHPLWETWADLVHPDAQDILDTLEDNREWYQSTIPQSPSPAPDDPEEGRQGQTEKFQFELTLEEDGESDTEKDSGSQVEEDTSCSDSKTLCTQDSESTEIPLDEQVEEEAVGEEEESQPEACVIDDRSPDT
# [6] = molecular target: 3',5'-cyclic-AMP phosphodiesterase 7B (Homo sapiens) (UniProt Q9NP56); test: Inhibition of PDE7B (unknown origin) at 10 uM
# Sequence of 3',5'-cyclic-AMP phosphodiesterase 7B (Homo sapiens) (Q9NP56 whole entry): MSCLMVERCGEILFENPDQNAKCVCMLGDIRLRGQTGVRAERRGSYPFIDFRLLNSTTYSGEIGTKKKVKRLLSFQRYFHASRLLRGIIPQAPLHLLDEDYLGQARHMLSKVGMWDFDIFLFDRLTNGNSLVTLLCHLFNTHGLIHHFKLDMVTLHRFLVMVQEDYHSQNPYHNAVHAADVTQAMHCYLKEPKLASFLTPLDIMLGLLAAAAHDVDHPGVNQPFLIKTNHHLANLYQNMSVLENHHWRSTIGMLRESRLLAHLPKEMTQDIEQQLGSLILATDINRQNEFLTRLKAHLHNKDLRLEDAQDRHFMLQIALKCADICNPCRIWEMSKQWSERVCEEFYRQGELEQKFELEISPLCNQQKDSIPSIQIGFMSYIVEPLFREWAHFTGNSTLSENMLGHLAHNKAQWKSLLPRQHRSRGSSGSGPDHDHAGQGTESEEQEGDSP
# [7] = molecular target: High affinity cAMP-specific and IBMX-insensitive 3',5'-cyclic phosphodiesterase 8A (Homo sapiens) (UniProt O60658); test: Inhibition of PDE8A (unknown origin) at 10 uM
# Sequence of High affinity cAMP-specific and IBMX-insensitive 3',5'-cyclic phosphodiesterase 8A (Homo sapiens) (O60658 whole entry): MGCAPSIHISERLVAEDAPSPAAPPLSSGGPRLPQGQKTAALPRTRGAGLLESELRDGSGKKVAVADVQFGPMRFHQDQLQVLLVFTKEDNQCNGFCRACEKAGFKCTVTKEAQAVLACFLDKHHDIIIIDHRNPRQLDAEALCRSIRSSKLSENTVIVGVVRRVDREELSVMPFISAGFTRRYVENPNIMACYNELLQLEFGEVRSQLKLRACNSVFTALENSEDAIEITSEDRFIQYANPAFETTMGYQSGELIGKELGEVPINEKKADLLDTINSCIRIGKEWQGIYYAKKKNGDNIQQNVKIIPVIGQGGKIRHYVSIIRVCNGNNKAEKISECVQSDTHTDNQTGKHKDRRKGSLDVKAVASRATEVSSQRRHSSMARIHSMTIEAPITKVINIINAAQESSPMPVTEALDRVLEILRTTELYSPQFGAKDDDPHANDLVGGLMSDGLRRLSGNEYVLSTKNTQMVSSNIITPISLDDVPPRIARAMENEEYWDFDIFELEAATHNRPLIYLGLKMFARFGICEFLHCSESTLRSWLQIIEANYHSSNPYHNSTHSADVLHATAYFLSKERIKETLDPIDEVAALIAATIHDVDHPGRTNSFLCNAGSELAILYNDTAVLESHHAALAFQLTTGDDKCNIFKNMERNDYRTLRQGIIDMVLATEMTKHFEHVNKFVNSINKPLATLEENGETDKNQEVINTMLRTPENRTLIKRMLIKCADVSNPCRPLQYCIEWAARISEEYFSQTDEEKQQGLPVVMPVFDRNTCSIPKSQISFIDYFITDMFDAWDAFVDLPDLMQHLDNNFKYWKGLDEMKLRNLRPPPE
# [8] = molecular target: T1, cAMP and cAMP-inhibited cGMP 3',5'-cyclic phosphodiesterase 10A; test: Inhibition of PDE10A (unknown origin) at 10 uM
# [9] = molecular target: Dual 3',5'-cyclic-AMP and -GMP phosphodiesterase 11A (Homo sapiens) (UniProt Q9HCR9); test: Inhibition of PDE11A (unknown origin) at 2 uM
# Sequence of Dual 3',5'-cyclic-AMP and -GMP phosphodiesterase 11A (Homo sapiens) (Q9HCR9 whole entry, looked up): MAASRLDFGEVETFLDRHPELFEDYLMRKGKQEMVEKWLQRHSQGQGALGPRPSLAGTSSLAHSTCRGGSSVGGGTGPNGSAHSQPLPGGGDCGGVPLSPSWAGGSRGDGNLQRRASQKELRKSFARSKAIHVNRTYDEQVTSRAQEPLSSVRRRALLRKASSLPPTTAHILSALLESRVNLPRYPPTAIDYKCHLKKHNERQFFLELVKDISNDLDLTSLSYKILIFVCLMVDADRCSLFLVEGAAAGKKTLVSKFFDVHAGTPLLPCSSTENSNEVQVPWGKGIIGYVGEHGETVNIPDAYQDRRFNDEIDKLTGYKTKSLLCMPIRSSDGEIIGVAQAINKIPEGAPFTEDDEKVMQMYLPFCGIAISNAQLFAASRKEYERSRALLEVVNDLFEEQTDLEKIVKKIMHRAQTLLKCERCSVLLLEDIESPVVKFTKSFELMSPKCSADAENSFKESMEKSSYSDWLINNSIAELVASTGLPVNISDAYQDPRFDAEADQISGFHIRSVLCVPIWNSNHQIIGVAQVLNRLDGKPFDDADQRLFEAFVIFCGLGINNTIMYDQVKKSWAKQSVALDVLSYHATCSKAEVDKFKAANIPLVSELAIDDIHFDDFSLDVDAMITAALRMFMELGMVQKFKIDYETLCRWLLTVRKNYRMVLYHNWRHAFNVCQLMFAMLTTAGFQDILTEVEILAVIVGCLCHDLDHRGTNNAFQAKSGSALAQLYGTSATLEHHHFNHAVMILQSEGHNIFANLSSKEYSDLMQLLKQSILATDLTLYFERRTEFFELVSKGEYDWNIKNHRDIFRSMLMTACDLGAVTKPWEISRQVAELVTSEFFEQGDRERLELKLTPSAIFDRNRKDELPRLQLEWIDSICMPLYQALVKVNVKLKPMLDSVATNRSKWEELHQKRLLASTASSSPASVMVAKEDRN
# [10] = tested on: MDCK; test: Apparent permeability across apical to basolateral side in MDCK cells expressing MDR1 (unknown origin); set-up: unit not given here; conditions: dog
# [11] = molecular target: cGMP-specific 3',5'-cyclic phosphodiesterase (Homo sapiens) (UniProt O76074); test: Inhibition of PDE5A (unknown origin) at 10 uM
# [12] = molecular target: High affinity cGMP-specific 3',5'-cyclic phosphodiesterase 9A (Homo sapiens) (UniProt O76083); test: Inhibition of PDE9A (unknown origin) at 10 uM
# Sequence of High affinity cGMP-specific 3',5'-cyclic phosphodiesterase 9A (Homo sapiens) (O76083 whole entry): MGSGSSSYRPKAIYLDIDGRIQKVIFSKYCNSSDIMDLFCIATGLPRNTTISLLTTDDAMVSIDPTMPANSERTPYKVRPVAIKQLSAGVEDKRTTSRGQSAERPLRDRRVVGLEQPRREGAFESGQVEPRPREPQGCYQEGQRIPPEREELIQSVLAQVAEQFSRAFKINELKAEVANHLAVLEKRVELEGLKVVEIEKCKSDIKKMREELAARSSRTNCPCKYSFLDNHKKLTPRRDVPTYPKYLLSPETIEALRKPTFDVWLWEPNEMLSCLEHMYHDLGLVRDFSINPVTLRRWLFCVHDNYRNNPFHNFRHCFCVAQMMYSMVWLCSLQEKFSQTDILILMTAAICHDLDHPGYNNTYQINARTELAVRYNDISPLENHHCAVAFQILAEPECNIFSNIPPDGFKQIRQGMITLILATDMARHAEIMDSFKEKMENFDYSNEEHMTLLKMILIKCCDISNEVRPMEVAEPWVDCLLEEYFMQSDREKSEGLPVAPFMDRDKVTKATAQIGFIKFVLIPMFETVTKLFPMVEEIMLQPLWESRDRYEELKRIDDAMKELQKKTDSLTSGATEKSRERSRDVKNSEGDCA
# [13] = molecular target: T1, cAMP and cAMP-inhibited cGMP 3',5'-cyclic phosphodiesterase 10A; test: Inhibition of PDE10A (unknown origin) at 2 uM
# [14] = molecular target: Dual 3',5'-cyclic-AMP and -GMP phosphodiesterase 11A (Homo sapiens) (UniProt Q9HCR9); test: Inhibition of PDE11A (unknown origin) at 10 uM
compound,measurement,setting,value
Cc1cc2c3ccccc3cc(CCc3nc(-c4ccccc4)cn3C)n2n1,IC50,[1],900 nM
same,inhibition,[2],-1%
same,inhibition,[3],14%
same,inhibition,[4],20%
same,inhibition,[5],12%
same,inhibition,[6],13%
same,inhibition,[7],17%
same,inhibition,[8],72%
same,inhibition,[9],13%
same,Papp A-B,[10],3.1
Cc1cc2c3ccccc3cc(CCc3nc4ccccc4n3C)n2n1,IC50,[1],1000 nM
same,inhibition,[2],-7%
same,inhibition,[3],8%
same,inhibition,[4],15%
same,inhibition,[5],11%
same,inhibition,[11],20%
same,inhibition,[6],11%
same,inhibition,[7],36%
same,inhibition,[12],10%
same,inhibition,[8],77%
same,inhibition,[9],12%
same,Papp A-B,[10],1.1
Cc1cc2c3cnccc3cc(CCc3nc4ccccc4n3C)n2n1,IC50,[1],480 nM
same,inhibition,[2],10%
same,inhibition,[3],54%
same,inhibition,[4],30%
same,inhibition,[5],15%
same,inhibition,[11],39%
same,inhibition,[6],-3%
same,inhibition,[7],46%
same,inhibition,[12],15%
same,inhibition,[13],79%
same,inhibition,[14],1%
COCc1cc2c3cccnc3cc(CCc3nc(-c4ccccc4)cn3C)n2n1,IC50,[1],42 nM
same,inhibition,[2],7%
same,inhibition,[3],69%
same,inhibition,[4],51%
same,inhibition,[5],58%
same,inhibition,[11],38%
same,inhibition,[6],47%
same,inhibition,[7],29%
same,inhibition,[12],15%
same,inhibition,[8],106%
same,inhibition,[9],70%
same,Papp A-B,[10],17.8
Cc1cc2c3cnccc3cc(CCc3nc(-c4ccccc4)cn3C)n2n1,IC50,[1],55 nM
same,inhibition,[2],11%
same,inhibition,[3],20%
same,inhibition,[4],13%
same,inhibition,[5],25%
same,inhibition,[11],15%
same,inhibition,[6],41%
same,inhibition,[7],25%
same,inhibition,[12],53%
same,inhibition,[13],100%
same,inhibition,[14],7%
Cc1cc2c3ccncc3cc(CCc3nc(-c4ccccc4)cn3C)n2n1,IC50,[1],40 nM
same,inhibition,[2],24%
same,inhibition,[3],17%
same,inhibition,[4],49%
same,inhibition,[5],68%
same,inhibition,[11],59%
same,inhibition,[6],53%
same,inhibition,[7],37%
same,inhibition,[12],12%
same,inhibition,[8],102%
same,inhibition,[9],37%
same,Papp A-B,[10],11.7
Cc1cc2c3cccnc3cc(CCc3nc4ccccc4n3C)n2n1,IC50,[1],170 nM
same,inhibition,[2],28%
same,inhibition,[3],55%
same,inhibition,[4],16%
same,inhibition,[5],23%
same,inhibition,[11],67%
same,inhibition,[6],27%
same,inhibition,[7],13%
same,inhibition,[12],21%
same,inhibition,[13],93%
same,inhibition,[14],43%
CCOC(=O)c1cc2c3cccnc3cc(CCc3nc(-c4ccccc4)cn3C)n2n1,IC50,[1],220 nM
same,inhibition,[3],44%
same,inhibition,[4],13%
same,inhibition,[5],45%
same,inhibition,[11],13%
same,inhibition,[6],-4%
same,inhibition,[7],46%
same,inhibition,[12],20%
same,inhibition,[13],88%
same,inhibition,[14],7%
Cc1cc2c3cccnc3cc(CCc3nc(-c4ccccc4)cn3C)n2n1,IC50,[1],40 nM
same,inhibition,[2],15%
same,inhibition,[3],28%
same,inhibition,[4],5%
same,inhibition,[5],38%
same,inhibition,[11],35%
same,inhibition,[6],18%
same,inhibition,[7],16%
same,inhibition,[12],5%
same,inhibition,[13],102%
same,inhibition,[14],34%
CCOC(=O)c1cc2c3cccnc3cc(CCc3nc4ccccc4n3C)n2n1,IC50,[1],1300 nM
same,inhibition,[2],27%
same,inhibition,[3],20%
same,inhibition,[4],1%
same,inhibition,[5],24%
same,inhibition,[11],38%
same,inhibition,[6],17%
same,inhibition,[7],-6%
same,inhibition,[12],-2%
same,inhibition,[13],73%
same,inhibition,[14],10%
Cn1cc(-c2ccccc2)nc1CCc1cc2ncccc2c2cc(C(F)(F)F)nn12,IC50,[1],190 nM
same,inhibition,[2],-3%
same,inhibition,[3],13%
same,inhibition,[4],28%
same,inhibition,[5],44%
same,inhibition,[11],33%
same,inhibition,[6],41%
same,inhibition,[7],31%
same,inhibition,[12],8%
same,inhibition,[8],101%
same,inhibition,[9],25%
same,Papp A-B,[10],3.1
